Assay outcomes: PubChem BioAssay, several laboratories
Autophagy HCS – modulators of autophagy; 190,000 compounds, 0.98% hits; calls only at 10 µM (by protocol); AID 463193; MEF GFP-LC3 puncta imaging; test concentration mostly 10 µM;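 active = percentage of spot-positive cells more than 3 SD above its plate mean, without a fluorescence outlier flag or 80% toxicity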;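 also: spot-positive cell cutoff set from DMSO-treated cells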
MT stabilizer – stabilizes microtubules in HeLa cells; HeLa tubulin immunostaining HCS, 24 h; share of cells brighter than vehicle mean+2SD; AID 2205; 200,000 compounds, 0.83% hits; % tubulin-high responders, % at 10 µM;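 active = plate Z-score above 3 for both tubulin-high and condensed-nucleus cell shares, with cell loss under 80%, at 10 µM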;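 also: anti alpha tubulin signal scored within the nucleus-defined area of each cell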
CHOP inhibitor – blocks CHOP induction under ER stress | CHO-K1 CHOP-promoter luciferase, tunicamycin-induced, 15-18 h | inhibition, % at 10 µM | 220,000 compounds, 3.8% hits;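 active = compounds that reduced the stress-induced luciferase reporter signal by more than about 70% of percent inhibition, limit read from the data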;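 also: 0% = tunicamycin plus vehicle and 100% = wells without tunicamycin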
Dynein cargo inh – dynein cargo transport inhibition; 3617.4 mouse cells, GR-EGFP nuclear translocation imaging; test concentration mostly 20 µM; stimulated with dexamethasone, 1 µM; hits give low values; z-score, hits read low; 220,000 compounds, 0.47% hits; AID 1381;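 active = plate z-score of nuclear minus cytoplasmic receptor signal below a set negative limit, without overly bright fluorescence or cell loss, cut at about -3.5 in these data, passing the limit was not always enough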;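 also: z-score of nuclear minus cytoplasmic ring GR-EGFP intensity difference per well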
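Schedule: 48 h induction, then 1 h compound, then 30 min agonist, 37 °C. Buffer or medium: tetracycline-free induction medium containing charcoal-stripped FBS. Reagent: 1.0 µM final dexamethasone stimulus. Evaluation: nuclear versus cytoplasmic GR-EGFP signal, averaged per well. Signal: high-content fluorescence imaging after fixation.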
bCat nuc transl – modulators of beta-catenin nuclear translocation; HeLa beta-catenin nuclear translocation, immunofluorescence imaging; nuclear translocation activity, % at 5 µM; 190,000 compounds, 0.3% hits; AID 1665;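 active = nuclear translocation activity above 50% at 5 µM, with a well cell count of 50 or more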;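 also: per-cell ratio of nuclear to cytoplasmic median beta-catenin stain intensity; plate controls were DMSO negative control for no effect and GSK-3 inhibitor IX positive control for full effect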
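assay system = human HeLa cells, endogenous beta-catenin | times = compound treatment 24 h, 37°C, 5% CO2 | detection = Anti-beta-catenin immunofluorescence on PFA-fixed, Triton-permeabilized cells, DAPI nuclei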
Lmaj promast – reduces viability of Leishmania major promastigotes; AID 1063; inhibition, % at 10 µM; 200,000 compounds, 9% hits; resazurin fluorescence viability; in the data active = inhibition above about 50%;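 also: promastigotes grown with compound for 44 hours at 28 °C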
Active calls of the source: *; i = inactive; nt = not tested or not shown; + = active, no number. Sampled rows, rich in hits. Any-hit rate of the full collection: about 12%.

SMILES	Autophagy HCS	MT stabilizer	CHOP inhibitor	Dynein cargo inh	bCat nuc transl	Lmaj promast
Cc1nc2ccccc2n1-c1nc(-c2ccco2)cc(C(F)(F)F)n1	+	32	nt	-0.36	12	-3
O=C(N/N=C/c1cccc(F)c1)c1c(O)c2c([nH]c1=O)CCCC2	i	1	82*	-0.35	-1	29
CCOc1ccccc1C1CC(c2ccc(Br)cc2)Nc2nc(N)nn21 (centres undefined)	nt	7	-13	-0.6	5	7
COC(=O)/C(C#N)=C/c1c(Oc2cccc(C)c2C)nc2ccccn2c1=O	nt	nt	86*	0.36	0	nt
COc1cccc(C2CC(c3c(F)cccc3Cl)n3nc(N)nc3N2)c1 (centres undefined)	+	3	15	-0.51	2	-1
CCOc1ccccc1C(=O)Nc1ccsc1C(=O)OC	i	28*	56	-0.084	57*	-1
Cc1sc(NC(=O)C2CCCCC2C(=O)O)c(C(N)=O)c1-c1ccc(C(C)(C)C)cc1 (centres undefined)	i	2	66	0.15	nt	-7
Cc1cc(NC(=O)CCC(=O)N(c2ccccc2)C(C(=O)NC2CCCC2)c2ccccc2)no1 (centres undefined)	i	2	16	-0.1	2	0
CCCCC1(CC(=O)OC)C(=O)N(c2ccccc2)N(c2ccccc2)C1=O	i	2	15	0.31	3	9
Cc1ccc(/C=C(\NC(=O)c2ccccc2)C(=O)N2CCCC2C(=O)O)cc1 (centres undefined)	i	3	6	-0.4	-4	-7
Cc1nnc2sc(SCC(=O)Nc3nccs3)nn2c1=O	i	2	21	1.3	-1	92*
Cc1ccc(N(CC(=O)Nc2ccc3c(c2)OCCO3)S(C)(=O)=O)cc1	i	1	-8	-0.59	2	-1
Cn1cc(C(c2ccccn2)c2cn(C)c3ccccc23)c2ccccc21	i	4	78*	-0.14	1	32
CC(=O)Nc1ccc(-c2cc(C(=O)O)c3ccc(C)cc3n2)cc1	nt	nt	-2	-0.4	-4	nt
Cc1ccc(OCCn2cnc(Cl)c2Cl)cc1	i	1	13	-1.1	1	-3
COc1ccccc1Nc1nc(NCc2ccco2)c2ccccc2n1	nt	nt	12	-0.25	1	nt
CCOc1ccc2c(c1)OC(c1ccccc1)(C(F)(F)F)NC2=O (centres undefined)	i	3	55	-0.064	-1	-2
CCOC(=O)CC(C)(C)/C(C)=N/Nc1ccc([N+](=O)[O-])cc1[N+](=O)[O-]	i	4	59	1.7	2	3
Cc1sc2nc(CSc3ccccc3)nc(NCCN(C)C)c2c1C	i	3	23	-0.58	-1	92*
COC(=O)c1cn(-c2ccccc2)nc1-c1ccccc1	i	3	8	1.2	nt	5
O=C(NC(=S)NCCN1CCOCC1)c1ccccc1Br	i	3	5	-0.7	2	40
CCOc1ccc(NC(=O)CN2C(=O)COc3ccc(Cl)cc32)cc1	i	3	76*	1.7	nt	3
O=C(COc1ccc([N+](=O)[O-])cc1)NC(C(=O)O)C(O)c1cccc([N+](=O)[O-])c1 (centres undefined)	i	2	0	-0.37	2	-1
CCOC(=O)N/N=C\c1ccc([N+](=O)[O-])s1	i	1	-6	-1.3	0	39
O=C(CNC(=O)c1ccccc1)OCc1cccc([N+](=O)[O-])c1	i	2	20	-0.35	-2	56*
CCOC(=O)c1nc(C)sc1-c1ccnn1S(=O)(=O)c1ccc(C)cc1	nt	nt	8	0.5	0	nt
O=[N+]([O-])c1ccc(NC(=S)NCCc2ccccc2)cc1	i	2	46	-0.88	-7	74*
CCCNC(=O)Cn1c(=O)/c(=C\c2ccc(-c3cccc([N+](=O)[O-])c3)o2)s/c1=C\C(=O)C(C)(C)C	+	3	21	-2.8	4	63*
